In paper PMC8429223 (Biomedicine & pharmacotherapy = Biomedecine & …, 2021):

How the values were obtained:
[1] = test system: EMT marker mRNA in MDA-MB-231 cells; assay: qRT-PCR analysis of EMT markers; assay type: cell-based, human; conditions: ½ IC50, 24 h, vs untreated controls
How it was run: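 MDA-MB-231 cells (0.7–2.2 x 10⁶ per 100 mm dish) were exposed 24 h to test compound or 0.1% v/v DMSO vehicle. Cells were trypsin-released and washed in PBS before RNA work. Transcript levels were measured by qRT-PCR and calculated relative to GAPDH by the ΔΔCt method; unpaired t test with Welch's correction.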

[2] = doses of 200–250 μg kg−1; cited from earlier work
MCF 10A cells = assay: MTT cell viability assay, MCF 10A; assay type: cell-based; conditions: Homo sapiens, 96 h, read-out: MCF 10A IC50
How it was run: (§1)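 Cells were seeded in complete medium, MDA-MB-231 at 2 x 10³ and MCF 10A at 2 x 10⁴ cells/well. After 24 h they were exposed to test compound up to 10 μM, or 0.1% DMSO, for 72 h (MDA-MB-231) or 96 h (MCF 10A). MTT (5 mg ml⁻¹) was added for 4 h at 37°C, 5% CO₂, then formazan was dissolved in DMSO with 10 min shaking and read at 540 nm. IC50 by non-linear regression; mean ± SD (n = 4).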

primary ALL-5 cells = assay: MTT cell viability assay, primary ALL-5; assay type: cell-based; conditions: Homo sapiens, ALL5, 120 h, read-out: ALL-5 IC50
How it was run: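 Primary ALL-5 cells (patient bone-marrow-derived) were kept in supplemented IMDM at 1–3 x 10⁶ cells ml⁻¹ and plated at 10⁵ cells/well. They were treated 120 h with a test compound series or 0.1% DMSO. MTT (5 mg ml⁻¹) was added for 24 h at 37°C, then 10% SDS in 0.01 M HCl for a further 24 h; absorbance 540 nm. IC50 by non-linear regression; mean ± SD (n = 4).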

MDA-MB-231 cells [3] = assay: Cell cycle / sub-G1 DNA analysis by flow cytometry; assay type: cell-based, human; conditions: 30 μM SAL, 24 h (20 μM not significant)
[4] = test system: Bak and LC3-II in MDA-MB-231 cells; assay: Immunoblot analysis, cell monolayer; assay type: cell-based, human
How it was run: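 Monolayers of MDA-MB-231 (2.2 x 10⁶ cells/100 mm dish) were treated 24 or 48 h with test compound or 0.1% DMSO, ± 100 μM Z-VAD-FMK. Cells were trypsin-harvested, snap-frozen and lysed in 25 mM HEPES pH 7.5, 300 mM NaCl, 0.1% Triton X-100 with protease/phosphatase inhibitors. Blots were blocked in 5% milk/TBS-T 1 h at RT, then probed overnight at 4°C: Bak and LC3B 1:1000, GAPDH 1:10000 loading control; HRP anti-rabbit 1:5000. Band intensities were normalised to GAPDH as fold of control; mean ± SD (n=3).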

[5] = test system: CD44+/CD24-/low cells of MDA-MB-231 organoids; assay: CD44/CD24 cell surface markers by flow cytometry, organoids; assay type: cell-based, human; conditions: 2.5 μM 1 or 0.5 μM 17, 48 h
How it was run: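 MDA-MB-231 organoids were made from 20 μl droplets of 1:4 complete Mammocult:Matrigel holding 10⁴ cells each. Droplets were set 1 h at 37°C, grown static 4 days with half-medium feeds every other day, then shaken at 90 rpm. One dissected organoid per 1 ml Mammocult was treated 48 h (vehicle 0.1% DMSO), then dispersed in enzyme-free dissociation buffer with 0.2% NDA. Cells were stained with FITC-anti-CD24 (1:100) and PE-anti-CD44 (1:200) for 30 min in the dark, then PI/RNase. Viable PI-negative cells were gated against isotype control; mean ± SD (n=3).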

MDA-MB-231 cells [6] = assay: Colony formation assay; assay type: cell-based, human
How it was run: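 MDA-MB-231 cells were seeded at 1.5 x 10⁵/well and left 48 h to attach. After medium change, cells were exposed to test compound or 0.1% DMSO for 6–72 h. They were then harvested and re-plated at 250 cells/well (n=6) in compound-free medium for 13 days. Staining was 0.5% crystal violet in methanol, 40 min at RT. Colonies of ≥25 cells were counted by hand and expressed as % of vehicle; one-way ANOVA.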

breast CSCs = conditions: cited from earlier work
MDA-MB-231 cells [7] = assay: MTT cell viability assay, MDA-MB-231; assay type: cell-based, human; conditions: single agent, MDA-MB-231, MTT
How it was run: as §1

| SMILES | E-cadherin mRNA [1] | Snail-2 mRNA [1] | Vimentin mRNA [1] | tolerability in cancer patients [2] | IC50 (MCF 10A cells) [µM] | IC50 (primary ALL-5 cells) [µM] | sub-G1 DNA content (MDA-MB-231 cells [3]) | LC3-II (14 kDa) expression vs. untreated control ([4]; 5 x IC50 (25 μM 1, 14 μM 2, 5 μM 17), 24 h) | Bak expression vs. control ([4]; 5 x IC50, 24 h and 48 h, monolayer) | percentage of CD44+/CD24-/low cells [5] | inhibition of colony growth (MDA-MB-231 cells [6]; 48 h treatment at ½ IC50) [%] | inhibition of colony growth (MDA-MB-231 cells [6]; 72 h treatment at ½ IC50) [%] | potency in reducing viability of breast CSCs relative to paclitaxel (breast CSCs) [times] | IC50 (MDA-MB-231 cells [7]) [µM] |
| --- | --- | --- | --- | --- | --- | --- | --- | --- | --- | --- | --- | --- | --- | --- |
| CC[C@@H](C(=O)[C@@H](C)[C@@H](O)[C@H](C)[C@@H]1O[C@@H]([C@@H](CC)C(=O)O)CC[C@@H]1C)[C@H]1O[C@]2(C=C[C@@H](O)[C@]3(CC[C@@](C)([C@H]4CC[C@](O)(CC)[C@H](C)O4)O3)O2)[C@H](C)C[C@@H]1C [SAL (1), salinomycin] | downregulated | upregulated | upregulated | well tolerated | 0.1 ± 0.02 | 5.8 ± 1.7 | statistically significant sub-G1 DNA content | significant upregulation | very modest, but statistically significant, increase | modest, but significant reduction | 84 | 90 | ~100 |  |
| O=C(NO)c1ccccc1 [benzhydroxamic acid] |  |  |  |  |  |  |  |  |  |  |  |  |  | 142 |
